Measurements reported in ChEMBL document CHEMBL4118094, “Structure-Guided Design and Initial Studies of a Bifunctional MEK/PI3K Inhibitor (ST-168)” (ACS Med Chem Lett, 2017).
pIC50: −log10 of the molar value. The source made the active and inactive calls. The rule behind the calls is not given here.

Tests used:
[1] = molecular target: PI3-kinase p110-delta/p85-alpha (Homo sapiens, UniProt O00329); assay: Inhibition of recombinant human full length His-tagged PI3K p110delta/p85alpha expressed in baculovirus expression system coexpressing PIK3R1 by TR-FRET assay
Procedure, shortened: (§1)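 PI3K isoform activity by fluorescence-based Adapta TR-FRET kinase assay. Values are the average of 3 experiments, each run in duplicate, given as mean ± SEM.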

[2] = molecular target: PI3-kinase p110-alpha/p85-alpha (Homo sapiens, UniProt P42336); assay: Inhibition of recombinant human full length His-tagged PI3K p110alpha/p85alpha expressed in baculovirus expression system coexpressing PIK3R1 by TR-FRET assay; procedure, shortened: as §1
[3] = molecular target: T1, Dual specificity mitogen-activated protein kinase kinase 1 (Homo sapiens, UniProt Q02750); assay: Inhibition of MEK1 in human A375 cell lysate assessed as reduction in ERK1/2 phosphorylation at Thr202/Tyr204 at 20 uM after 1 hr by Western blot analysis
Procedure, shortened: (§2)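 A375 cells (constitutive MEK1/PI3K pathway activation) incubated 1 h with compound at 20 µM against equimolar DMSO. Lysates immunoblotted: ERK1/2 phosphorylation for MEK1 activity, AKT Ser473 phosphorylation for PI3K activity.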

Homo sapiens = species on record: Homo sapiens; assay: Inhibition of PI3K in human A375 cell lysate assessed as reduction in Akt phosphorylation at Ser473 residue at 20 uM after 1 hr by Western blot analysis; procedure, shortened: as §2
A-375 [4] = assay: Antiproliferative activity against human A375 spheroids at 20 uM after 72 hrs by calcein AM/ethidium homodimer 1 staining based fluorescence microscopy; format: functional, cell-based
Procedure, shortened: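 A375 melanoma spheroids exposed 72 h to compound at 20 µM; then stained with calcein AM (live, green) and ethidium homodimer-1 (dead, red). Read by fluorescence microscopy. Replicate experiments, representative images.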

A-375 [5] = assay: Antitumor activity against human A375 cells xenografted in athymic Foxn1nu mouse assessed as tumor growth inhibition at 400 mg/kg, qd administered via oral gavage measured after 35 days by MRI imaging analysis; format: functional, organism-based
Procedure, shortened: (§3)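 Nude mice inoculated in the flank with 5 x 10^6 A375 cells in 100 µl. Dosing began once tumors exceeded 100 mm3, after randomization. Daily oral gavage at 400 mg/kg until sacrifice at 42 days; vehicle was 200 µl OraPlus. Tumor growth followed by MRI twice per week.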

[6] = molecular target: T1, Dual specificity mitogen-activated protein kinase kinase 1; assay: Inhibition of recombinant human GST-tagged MEK1 expressed in baculovirus infected Sf9 insect cells using inactive ERK2 as substrate preincubated for 30 mins followed by substrate addition measured after 2 hrs by kinase-glo reagent based bioluminescence assay
A-375 [7] = assay: Antitumor activity against human A375 cells xenografted in athymic Foxn1nu mouse assessed as tumor growth inhibition at 400 mg/kg, qd administered via oral gavage for 42 days measured twice per week by MRI imaging analysis; format: functional, organism-based; procedure, shortened: as §3

T1 sequence (Q02750 whole entry): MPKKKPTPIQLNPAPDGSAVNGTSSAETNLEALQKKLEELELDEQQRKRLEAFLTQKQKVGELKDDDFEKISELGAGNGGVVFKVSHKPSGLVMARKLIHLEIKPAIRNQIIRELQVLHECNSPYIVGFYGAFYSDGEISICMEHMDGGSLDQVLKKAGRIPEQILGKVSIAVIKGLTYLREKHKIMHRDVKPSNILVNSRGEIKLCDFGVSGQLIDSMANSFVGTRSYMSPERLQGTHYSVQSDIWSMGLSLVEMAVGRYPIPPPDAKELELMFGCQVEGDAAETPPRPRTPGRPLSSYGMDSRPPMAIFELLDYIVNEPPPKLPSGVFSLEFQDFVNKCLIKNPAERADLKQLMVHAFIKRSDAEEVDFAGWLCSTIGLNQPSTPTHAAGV
PI3-kinase p110-delta/p85-alpha, sequence (P27986 whole entry, canonical isoform): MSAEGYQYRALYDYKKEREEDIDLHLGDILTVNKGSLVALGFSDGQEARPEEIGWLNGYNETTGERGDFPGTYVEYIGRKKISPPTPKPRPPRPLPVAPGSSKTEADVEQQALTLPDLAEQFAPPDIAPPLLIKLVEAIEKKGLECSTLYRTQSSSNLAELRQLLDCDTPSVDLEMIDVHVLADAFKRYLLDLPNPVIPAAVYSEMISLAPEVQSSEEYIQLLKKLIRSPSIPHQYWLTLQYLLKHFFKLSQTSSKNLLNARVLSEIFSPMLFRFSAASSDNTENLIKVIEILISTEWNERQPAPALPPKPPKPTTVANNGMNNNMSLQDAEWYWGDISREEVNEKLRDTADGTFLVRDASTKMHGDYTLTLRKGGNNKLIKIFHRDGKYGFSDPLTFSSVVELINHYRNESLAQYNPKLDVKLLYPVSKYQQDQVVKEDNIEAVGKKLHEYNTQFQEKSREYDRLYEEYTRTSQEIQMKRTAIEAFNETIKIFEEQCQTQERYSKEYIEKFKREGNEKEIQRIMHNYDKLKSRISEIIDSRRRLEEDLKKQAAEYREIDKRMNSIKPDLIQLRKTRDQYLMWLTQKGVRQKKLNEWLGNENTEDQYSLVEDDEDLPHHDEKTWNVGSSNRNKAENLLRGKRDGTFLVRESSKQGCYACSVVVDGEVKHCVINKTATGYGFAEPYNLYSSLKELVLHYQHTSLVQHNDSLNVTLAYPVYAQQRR
PI3-kinase p110-delta/p85-alpha, sequence (O00329 whole entry, canonical isoform): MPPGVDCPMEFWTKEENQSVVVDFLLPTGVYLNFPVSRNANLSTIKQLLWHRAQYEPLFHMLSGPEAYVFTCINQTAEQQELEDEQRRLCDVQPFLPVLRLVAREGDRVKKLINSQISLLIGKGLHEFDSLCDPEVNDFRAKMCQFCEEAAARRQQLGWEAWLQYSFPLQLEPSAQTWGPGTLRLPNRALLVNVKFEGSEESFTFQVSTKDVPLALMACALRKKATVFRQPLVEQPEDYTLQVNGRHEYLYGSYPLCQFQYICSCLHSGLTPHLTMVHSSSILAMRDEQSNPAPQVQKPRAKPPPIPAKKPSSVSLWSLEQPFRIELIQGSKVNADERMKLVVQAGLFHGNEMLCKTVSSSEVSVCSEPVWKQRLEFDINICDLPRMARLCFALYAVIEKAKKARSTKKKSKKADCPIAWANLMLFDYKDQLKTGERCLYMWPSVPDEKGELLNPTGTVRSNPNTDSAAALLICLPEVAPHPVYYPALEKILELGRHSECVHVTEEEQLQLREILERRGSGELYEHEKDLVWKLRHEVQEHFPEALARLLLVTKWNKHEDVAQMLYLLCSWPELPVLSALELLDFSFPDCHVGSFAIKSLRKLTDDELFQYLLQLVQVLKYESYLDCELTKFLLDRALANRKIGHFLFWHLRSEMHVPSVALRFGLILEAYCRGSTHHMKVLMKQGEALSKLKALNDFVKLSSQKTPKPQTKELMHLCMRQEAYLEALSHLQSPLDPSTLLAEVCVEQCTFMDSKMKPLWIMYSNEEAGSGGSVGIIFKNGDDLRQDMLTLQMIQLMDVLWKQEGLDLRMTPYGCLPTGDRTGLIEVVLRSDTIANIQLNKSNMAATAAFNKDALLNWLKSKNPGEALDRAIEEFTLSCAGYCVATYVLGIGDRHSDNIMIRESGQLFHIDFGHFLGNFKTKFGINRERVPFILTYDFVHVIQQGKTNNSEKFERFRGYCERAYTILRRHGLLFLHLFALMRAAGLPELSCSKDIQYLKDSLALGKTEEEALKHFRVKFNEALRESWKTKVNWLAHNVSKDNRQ
PI3-kinase p110-alpha/p85-alpha, sequence (P27986 whole entry): as the sequence (P27986 whole entry, canonical isoform) above
PI3-kinase p110-alpha/p85-alpha, sequence (P42336 whole entry): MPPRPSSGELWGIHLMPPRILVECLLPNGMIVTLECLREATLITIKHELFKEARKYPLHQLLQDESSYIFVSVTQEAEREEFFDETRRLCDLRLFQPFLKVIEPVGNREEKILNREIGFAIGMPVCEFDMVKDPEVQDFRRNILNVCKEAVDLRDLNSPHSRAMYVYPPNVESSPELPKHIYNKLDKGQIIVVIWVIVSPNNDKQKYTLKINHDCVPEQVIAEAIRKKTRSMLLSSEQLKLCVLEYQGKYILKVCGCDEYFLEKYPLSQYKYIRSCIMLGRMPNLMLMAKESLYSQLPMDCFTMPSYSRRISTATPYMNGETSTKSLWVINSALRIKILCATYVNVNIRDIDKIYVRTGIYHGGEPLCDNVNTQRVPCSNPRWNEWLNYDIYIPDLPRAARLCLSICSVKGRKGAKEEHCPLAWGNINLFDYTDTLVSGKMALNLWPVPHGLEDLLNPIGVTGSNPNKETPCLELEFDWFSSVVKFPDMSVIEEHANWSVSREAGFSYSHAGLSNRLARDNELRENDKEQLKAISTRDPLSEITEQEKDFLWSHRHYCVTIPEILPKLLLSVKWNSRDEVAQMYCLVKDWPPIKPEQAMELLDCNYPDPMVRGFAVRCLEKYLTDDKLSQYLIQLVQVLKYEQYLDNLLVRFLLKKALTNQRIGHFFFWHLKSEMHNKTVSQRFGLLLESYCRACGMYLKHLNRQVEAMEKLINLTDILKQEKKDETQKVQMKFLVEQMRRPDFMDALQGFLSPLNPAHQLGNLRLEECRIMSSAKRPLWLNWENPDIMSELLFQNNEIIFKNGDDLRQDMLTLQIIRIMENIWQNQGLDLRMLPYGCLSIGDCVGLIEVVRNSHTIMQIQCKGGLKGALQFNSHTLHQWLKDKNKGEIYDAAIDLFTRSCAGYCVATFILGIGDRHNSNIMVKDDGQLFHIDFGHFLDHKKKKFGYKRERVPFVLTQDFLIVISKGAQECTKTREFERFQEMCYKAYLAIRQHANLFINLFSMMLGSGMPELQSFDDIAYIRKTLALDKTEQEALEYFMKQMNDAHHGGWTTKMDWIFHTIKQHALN

CC(=O)N1CCN(c2nc(N3CCOCC3)nc(-n3c(C(F)F)nc4ccccc43)n2)CC1
pIC50 [1]: 8.54 | pIC50 [2]: 8.09

O=C(NOCCOCCOCCOCCC(=O)N1CCN(c2nc(N3CCOCC3)nc(-n3c(C(F)F)nc4ccccc43)n2)CC1)c1ccc(F)c(F)c1Nc1ccc(I)cc1F
pIC50 [1]: 7.38 | inhibition [3]: Active | inhibition (Homo sapiens): Active | Activity (A-375 [4]): Active | TGI (A-375 [5]): Active | pIC50 [6]: 6.74 | pIC50 [2]: 7.16

O=C(NOCCOCCOCCOCCN1CCN(c2nc(N3CCOCC3)nc(-n3c(C(F)F)nc4ccccc43)n2)CC1)c1ccc(F)c(F)c1Nc1ccc(I)cc1F
pIC50 [1]: 6.03 | inhibition [3]: Active | inhibition (Homo sapiens): Active | Activity (A-375 [4]): Active | TGI (A-375 [7]): Active | pIC50 [6]: 6.40 | pIC50 [2]: 6.72

FC(F)c1nc2ccccc2n1-c1nc(N2CCNCC2)nc(N2CCOCC2)n1
pIC50 [1]: 6.85 | pIC50 [2]: 6.74

NOCCOCCOCCOCCC(=O)N1CCN(c2nc(N3CCOCC3)nc(-n3c(C(F)F)nc4ccccc43)n2)CC1
pIC50 [1]: 8.89 | pIC50 [2]: 7.94
